A selection: hits, their analogues and other compounds. The true share with any hit is near 2.6%.
PAD4 FP inh – inhibitors of human PAD4 | recombinant PAD4, RCA probe fluorescence polarization | inhibition, % at 6.36 µM | 330,000 compounds, 0.41% hits;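 active means percent inhibition above a cutoff equal to the mean of all tested compounds plus 3 SD, cut at about 15% in these data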;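 further: 0% = PAD4 with RCA probe and DMSO and 100% = probe without PAD4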
Target sequence (Q9UM07 whole entry, looked up): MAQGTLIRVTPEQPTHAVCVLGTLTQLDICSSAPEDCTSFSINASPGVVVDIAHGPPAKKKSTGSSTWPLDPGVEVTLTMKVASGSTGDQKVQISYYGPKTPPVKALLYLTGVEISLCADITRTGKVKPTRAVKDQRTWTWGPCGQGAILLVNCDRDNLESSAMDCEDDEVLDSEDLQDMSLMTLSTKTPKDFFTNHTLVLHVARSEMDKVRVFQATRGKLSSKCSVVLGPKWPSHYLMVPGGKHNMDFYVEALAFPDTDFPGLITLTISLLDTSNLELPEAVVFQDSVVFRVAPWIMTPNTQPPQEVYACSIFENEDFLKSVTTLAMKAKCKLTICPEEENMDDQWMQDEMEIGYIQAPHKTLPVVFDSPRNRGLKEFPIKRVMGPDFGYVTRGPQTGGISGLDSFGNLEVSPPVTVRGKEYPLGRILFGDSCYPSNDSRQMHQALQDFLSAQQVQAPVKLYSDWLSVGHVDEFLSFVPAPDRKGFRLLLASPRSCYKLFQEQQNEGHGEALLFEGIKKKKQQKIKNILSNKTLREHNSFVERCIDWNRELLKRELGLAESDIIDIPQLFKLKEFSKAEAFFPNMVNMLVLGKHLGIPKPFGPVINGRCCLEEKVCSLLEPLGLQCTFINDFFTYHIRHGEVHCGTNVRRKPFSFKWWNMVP
TDP2 absorb – TDP2 (human) inhibition, absorbance primary screen | O95551 | 370,000 compounds, 0.34% hits | recombinant TDP2, T5PNP hydrolysis, p-nitrophenol absorbance 415 nm | inhibition, % at 12.8 µM | AID 720702;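 active means inhibition above the mean of all tested compounds plus 3 SD, set per campaign, cut at about 25% in these data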;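 further: 0% = DMSO with enzyme and 100% = buffer with substrate but no TDP2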
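Material: recombinant human TDP2; quantity: TDP2 enzyme at 120 nM final; medium: Tris-HCl pH 7.5 with MgCl2; compound: single concentration, 12.8 µM nominal, with 1% DMSO; incubation: 2 h enzyme incubation at 37 °C; signal: epi absorbance; measure: percent inhibition; benchmarks: high control without enzyme, low control DMSO plus TDP2; repeats: singlicate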
GSTO1 inh – GSTO1 inhibition, counter-screen for RBBP9 inhibitors | 300,000 compounds, 1.1% hits | recombinant GSTO1, activity-based probe fluorescence polarization | P78417 | AID 1974 | inhibition, % at 5.96 µM;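 active means inhibition above the campaign mean inhibition plus 3 SD, cut at about 35% in these data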;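 further: 0% = GSTO1-1 with DMSO and 100% = wells lacking GSTO1-1 enzyme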
Apaf-1 inh – human Apaf-1 inhibition; O14727; reconstituted apoptosome caspase-3 activity, DEVD-Rh110 fluorescence; inhibition, % at 20 µM; 330,000 compounds, 0.71% hits; AID 489030; active means inhibition of at least 40% at 20 µM;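 further: plate controls were DMSO wells for no effect and DEVD-CHO caspase inhibitor wells for full effect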
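System – cell-free apoptosome with Apaf-1, procaspase-3 and caspase-9 · Buffer or medium – pH 7.5 Hepes buffer with CHAPS, BSA, DTT · Also added – cytochrome c with DEVD-Rh110 · Times – 30 min compound preincubation, 50 min activation, room temperature · Technique – Rh110 fluorescence intensity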
PRMT1 FP inh – PRMT1 (human) inhibition, primary screen; inhibition, % at 2.79 µM; 370,000 compounds, 1.3% hits; Q99873; AID 652257; recombinant PRMT1, activity-based probe fluorescence polarization;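 active means inhibition above about 21% made by adding two undisclosed values, limit read from the data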
PRMT1 confirm – confirmation of human PRMT1 inhibitors; shares compounds with PRMT1 FP inh; recombinant His-PRMT1, activity-based probe fluorescence polarization; inhibition, % at 2.79 µM; 3,300 compounds, 42% hits; AID 687036;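 active means mean inhibition across replicates above the hit cutoff derived for the earlier primary screen, cut at about 22% in these data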
TDP2 confirm – confirmation of human TDP2 inhibitors. shares compounds with TDP2 absorb. recombinant human TDP2, absorbance read-out. inhibition, % at 12.8 µM. 1,100 compounds, 22% hits; in the data active means inhibition above about 25%;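 further: 0% = vehicle with enzyme and 100% = no enzyme buffer only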
Starred values were filed as active, the others as inactive.

What do the screens show for `COC1=C(Nc2ccc(OC)cc2)C(=O)c2ccccc2C1=O`?
PAD4 FP inh: -15; TDP2 absorb: 60*; GSTO1 inh: 17; Apaf-1 inh: 27; PRMT1 FP inh: 5; TDP2 confirm: 4

Results for NS(=O)(=O)c1ccc(-c2ccc(/C=C3\SC(=S)N(C4CCS(=O)(=O)C4)C3=O)o2)cc1 (centres undefined) ?
PAD4 FP inh: -16; TDP2 absorb: 29*; GSTO1 inh: 13; Apaf-1 inh: 5; PRMT1 FP inh: 42*; PRMT1 confirm: -8; TDP2 confirm: -1

How did CC(C)[C@H](NC(=O)OC(C)(C)C)c1cc(C(=O)N2CCOCC2)c(N)s1 do in these assays?
TDP2 absorb: 0; PRMT1 FP inh: -1

Results for O=C(/C=C/c1ccco1)Nc1cccc(C(=O)Nc2ccccc2C(=O)O)c1 ?
PAD4 FP inh: -13; TDP2 absorb: 28*; GSTO1 inh: -146; Apaf-1 inh: 5; PRMT1 FP inh: 26*; PRMT1 confirm: 46*; TDP2 confirm: 12

What do the screens show for `Cc1ccc(/C=C/C(=O)N2CCN(S(=O)(=O)/C=C/c3ccccc3)CC2)o1`?
PAD4 FP inh: 5; TDP2 absorb: -3; GSTO1 inh: -5; Apaf-1 inh: -11; PRMT1 FP inh: -2

How did O=c1[nH]c2c(s1)C(c1ccco1)C1C3CCC(C3)C1S2 (centres undefined) do in these assays?
PAD4 FP inh: -6; TDP2 absorb: 34*; GSTO1 inh: -21; Apaf-1 inh: 23; PRMT1 FP inh: 39*; PRMT1 confirm: 20; TDP2 confirm: 7

What do the screens show for `CC(C)n1ncc2c(C(=O)Nc3ccc(S(C)(=O)=O)cc3)cc(C3CC3)nc21`?
PAD4 FP inh: -10; TDP2 absorb: 6; Apaf-1 inh: 10; PRMT1 FP inh: 3

What do the screens show for `O=C(CCCN1C(=O)/C(=C\c2ccco2)SC1=S)Nc1ccc(O)cc1C(=O)O`?
PAD4 FP inh: -20; TDP2 absorb: 29*; GSTO1 inh: 23; Apaf-1 inh: 8; PRMT1 FP inh: 62*; PRMT1 confirm: 37*; TDP2 confirm: -8

How did O=C(O)c1ccc2nc(-c3ccco3)c(-c3ccco3)nc2c1 do in these assays?
TDP2 absorb: 34*; Apaf-1 inh: 62*; PRMT1 FP inh: 55*; PRMT1 confirm: 67*; TDP2 confirm: 18

What do the screens show for `CCCC(=O)NC1=C(Cl)C(=O)c2ccccc2C1=O`?
TDP2 absorb: 26*; PRMT1 FP inh: 95*; PRMT1 confirm: 94*; TDP2 confirm: 53*

Results for Oc1ccc(NCc2ccc(OCc3ccccc3)cc2)cc1 ?
TDP2 absorb: 34*; PRMT1 FP inh: 34*; PRMT1 confirm: 11; TDP2 confirm: 39*

What do the screens show for `COC(=O)C1(C(=O)OC)c2cc3c(cc2CN(S(=O)(=O)c2ccc(C)cc2)C1CC(C)=O)OCO3` (centres undefined)?
TDP2 absorb: 8; PRMT1 FP inh: 4

What do the screens show for `Cc1ccc(/C=C2/C(=O)c3ccc(C(=O)O)cc3C2=O)o1`?
TDP2 absorb: 26*; PRMT1 FP inh: 41*; PRMT1 confirm: 39*; TDP2 confirm: 25*

Results for CCN(CC)CCCNc1ccc2ncn3c4ccc(O)cc4c(=O)c1c23 ?
TDP2 absorb: 87*; PRMT1 FP inh: 116*; PRMT1 confirm: 133*; TDP2 confirm: 28*

How did Cc1cc(=O)c2c(o1)C(=O)c1occc1C2=O do in these assays?
TDP2 absorb: 36*; PRMT1 FP inh: 36*; PRMT1 confirm: 26*; TDP2 confirm: 21

Results for CC(C)NCC1CCc2cc(CO)c([N+](=O)[O-])cc2N1 (centres undefined) ?
PAD4 FP inh: 2; TDP2 absorb: 1; GSTO1 inh: 4; Apaf-1 inh: 6; PRMT1 FP inh: -2

Results for CCOC(=O)C1=C(Cc2ccc(C)cc2)C(=O)c2ccccc2C1=O ?
PAD4 FP inh: -44; TDP2 absorb: 31*; GSTO1 inh: 17; Apaf-1 inh: 15; PRMT1 FP inh: 92*; PRMT1 confirm: 27*; TDP2 confirm: 27*

How did Oc1ccc(/C=N/NC(=S)Nc2cccnc2)c(O)c1O do in these assays?
TDP2 absorb: 35*; PRMT1 FP inh: 67*; PRMT1 confirm: 88*; TDP2 confirm: 5

What do the screens show for `O=C(CC1=NC2(CCCC2)Cc2ccccc21)N1CCOCC1`?
PAD4 FP inh: 5; TDP2 absorb: -2; GSTO1 inh: 1; Apaf-1 inh: -4; PRMT1 FP inh: 18

What do the screens show for `CN(C)c1ccc(NC(=O)NC2CCCCN(Cc3cccc(Cl)c3)C2=O)cc1` (centres undefined)?
TDP2 absorb: 2; PRMT1 FP inh: 1

Results for C=CCN1C(=O)[C@H](CC(=O)NCc2cccc(C(F)(F)F)c2)[C@@]2(C(=O)OCC)CCCC=C12 ?
TDP2 absorb: -11; PRMT1 FP inh: -3

What do the screens show for `Nc1nc2c(s1)CCc1ccccc1-2`?
PAD4 FP inh: -4; TDP2 absorb: 30*; GSTO1 inh: 6; Apaf-1 inh: 10; PRMT1 FP inh: 26*; PRMT1 confirm: 9; TDP2 confirm: -2

Results for CCC(C)C1=CC(=Nc2c(C)n(C)n(-c3ccccc3)c2=O)C=C(C(C)CC)C1=O (centres undefined) ?
PAD4 FP inh: -7; TDP2 absorb: 6; GSTO1 inh: 9; Apaf-1 inh: 19; PRMT1 FP inh: -3

Results for CC(=O)Nc1ccc(C(=O)OCC(=O)N2CCCC2=O)cc1 ?
PAD4 FP inh: -9; TDP2 absorb: -7; Apaf-1 inh: 14; PRMT1 FP inh: -5

How did CCCCc1ccc2nc(NC(=O)c3ccc(Br)o3)sc2c1 do in these assays?
TDP2 absorb: -9; PRMT1 FP inh: 3

Results for N#CC1=C(N)C(C#N)(C#N)[C@H](c2ccoc2)[C@H]2CN(Cc3ccccc3)CC=C12 ?
PAD4 FP inh: -4; TDP2 absorb: 40*; GSTO1 inh: 24; Apaf-1 inh: 59*; PRMT1 FP inh: 33*; PRMT1 confirm: 5; TDP2 confirm: -2

What do the screens show for `CC(C)CCN1CCN(Cc2ccc(N3CCNC3=O)cc2)CC1CCO` (centres undefined)?
PAD4 FP inh: -3; TDP2 absorb: 3; GSTO1 inh: 6; Apaf-1 inh: -12; PRMT1 FP inh: 4

Results for CCOC(=O)c1ccc(N2C(=O)CC(NC3CCN(C(=O)c4cccc(Cl)c4)CC3)C2=O)cc1 (centres undefined) ?
PAD4 FP inh: -8; GSTO1 inh: -1; Apaf-1 inh: 5

How did CCCCNC(=O)CNC(=O)c1nn(-c2ccc(OC)cc2OC)c(=O)c2ccccc12 do in these assays?
PAD4 FP inh: 4; TDP2 absorb: 3; GSTO1 inh: -5; Apaf-1 inh: 23; PRMT1 FP inh: -1
